For one data set, the system named is Besnoitia jellisoni. Nature of the data set: Antiprotozoal activity against Besnoitia jellisoni trophozoites in HFF cells assessed as intactness of cell monolayer after 4 days by Ex-Bes assay. The conditions noted are these: 96 h, read-out: ED50 (the source's name). Type of data set: functional. In short, it runs like this:
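Whole-cell in vitro Ex-Bes (extended Besnoitia) assay: B. jellisoni trachyzoites treated with test compounds. ED50 is the concentration giving 50% reduction of trachyzoites relative to an untreated control, read visually. Value is the average of two experiments run in duplicate.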

For data set [1], the system named is HFF. Nature of the data set: Cytotoxicity against human HFF cells at 1 ug/ml by Ex-Bes assay. It counts as cell-based.
The subject of data set [2] is HFF. Nature of the data set: Cytotoxicity against human HFF cells at =< 0.125 ug/ml by Ex-Bes assay. It counts as cell-based.
Data set [3] deals with Eimeria tenella. The data set can be described thus: Anticococcidal activity against Eimeria tenella infected chick assessed as reduction of oocyst at 150 ppm after 48 hrs relative to control. Type of data set: functional. Set-up: scale not given: the % may be the effect or the level left. In short, it runs like this:
(§1)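 In vivo test in the minibird assay for coccidiosis (MAC) using Eimeria-infected chickens. Compounds were tested as purified material. Activity in this assay guided fractionation of the fungal extract.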

Data set [4] relates to Eimeria acervulina. Nature of the data set: Anticococcidal activity against Eimeria acervulina infected chick assessed as reduction of oocyst at 150 ppm after 48 hrs relative to control. Details: scale not given: the % may be the effect or the level left. It counts as functional. In a few lines: as §1
Data set [5] has as its system Eimeria acervulina. The data set can be described thus: Anticococcidal activity against Eimeria acervulina infected chick assessed as reduction of oocyst at 75 ppm after 48 hrs relative to control. Type of data set: functional. Set-up: scale not given: the % may be the effect or the level left. In a few lines:
as §1

For data set [6], the system named is Eimeria mitis. Nature of the data set: Anticococcidal activity against Eimeria mitis infected chick assessed as reduction of oocyst at 150 ppm after 48 hrs relative to control. It counts as functional. Set-up: scale not given: the % may be the effect or the level left. In a few lines: as §1
Data set [7] deals with Eimeria maxima. The data set can be described thus: Anticococcidal activity against Eimeria maxima infected chick assessed as reduction of oocyst at 75 ppm after 48 hrs relative to control. Type of data set: functional, organism-based. In a few lines:
as §1

For data set [8], the system named is Eimeria praecox. The data set can be described thus: Anticococcidal activity against Eimeria praecox infected chick assessed as reduction of oocyst at 75 ppm after 48 hrs relative to control. Type of data set: functional. In short, it runs like this:
as §1

The test system of data set [9] is HFF. Nature of the data set: Cytotoxicity against human HFF cells at 500 ppm by Ex-Bes assay. It counts as cell-based.
Data set [10] has as its system Eimeria maxima. The data set can be described thus: Anticococcidal activity against Eimeria maxima infected chick assessed as reduction of oocyst at 150 ppm after 48 hrs relative to control. It counts as functional, organism-based. In short, it runs like this:
as §1

Data set [11] concerns Eimeria praecox. Nature of the data set: Anticococcidal activity against Eimeria praecox infected chick assessed as reduction of oocyst at 150 ppm after 48 hrs relative to control. Type of data set: functional. In short, it runs like this:
as §1

Data set [12] concerns Eimeria tenella. Nature of the data set: Anticococcidal activity against Eimeria tenella infected chick at 75 to 150 ppm. Type of data set: functional, organism-based. In short, it runs like this: as §1
Data set [13] relates to Eimeria acervulina. Nature of the data set: Anticococcidal activity against Eimeria acervulina infected chick at 75 to 150 ppm. Type of data set: functional, organism-based. In short, it runs like this: as §1
Data set [14] has as its system Eimeria mitis. The data set can be described thus: Anticococcidal activity against Eimeria mitis infected chick at 75 to 150 ppm. Type of data set: functional, organism-based. In short, it runs like this: as §1
In data set [15] the test system is Eimeria maxima. The data set can be described thus: Anticococcidal activity against Eimeria maxima infected chick at 75 to 150 ppm. Type of data set: functional, organism-based. In short, it runs like this:
as §1

Data set [16] relates to Eimeria praecox. The data set can be described thus: Anticococcidal activity against Eimeria praecox infected chick at 75 to 150 ppm. It counts as functional. In short, it runs like this:
as §1

Data set [17] relates to Eimeria tenella. Nature of the data set: Anticococcidal activity against Eimeria tenella infected chick at 416 ppm, po. Type of data set: functional, organism-based. In a few lines:
as §1

Data set [18] concerns Eimeria acervulina. Nature of the data set: Anticococcidal activity against Eimeria acervulina infected chick at 416 ppm, po. It counts as functional, organism-based. In a few lines:
as §1

For data set [19], the system named is Eimeria mitis. Nature of the data set: Anticococcidal activity against Eimeria mitis infected chick at 416 ppm, po. It counts as functional, organism-based. In a few lines:
as §1

Data set [20] concerns Eimeria maxima. The data set can be described thus: Anticococcidal activity against Eimeria maxima infected chick at 416 ppm, po. Type of data set: functional, organism-based. In short, it runs like this:
as §1

Data set [21] has as its system Eimeria praecox. Nature of the data set: Anticococcidal activity against Eimeria praecox infected chick at 416 ppm, po. Type of data set: functional. In short, it runs like this: as §1
Data set [22] has as its system Eimeria tenella. The data set can be described thus: Anticococcidal activity against Eimeria tenella infected chick at 28 mg/kg, ip. Type of data set: functional, organism-based. Details: dose 28 mg/kg. In a few lines: as §1
In data set [23] the test system is Eimeria acervulina. Nature of the data set: Anticococcidal activity against Eimeria acervulina infected chick at 28 mg/kg, ip. It counts as functional, organism-based. Details: dose 28 mg/kg. In short, it runs like this: as §1
Data set [24] concerns Eimeria mitis. Nature of the data set: Anticococcidal activity against Eimeria mitis infected chick at 28 mg/kg, ip. Type of data set: functional, organism-based. Details: dose 28 mg/kg. In a few lines: as §1
Data set [25] relates to Eimeria maxima. Nature of the data set: Anticococcidal activity against Eimeria maxima infected chick at 28 mg/kg, ip. It counts as functional, organism-based. Details: dose 28 mg/kg. In a few lines:
as §1

In data set [26] the test system is Eimeria praecox. The data set can be described thus: Anticococcidal activity against Eimeria praecox infected chick at 28 mg/kg, ip. It counts as functional, organism-based. Details: dose 28 mg/kg. In short, it runs like this:
as §1

Calls of active or inactive are those of the source. The calls are words filed in the database; no cut-off is given here. Where only a bound is given, the exact number is not on record here.

`CCC(=O)CCCCC[C@@H]1NC(=O)[C@H]2CCCCN2C(=O)[C@H]([C@@H](C)CC)NC(=O)[C@H](Cc2cn(OC)c3ccccc23)NC1=O` [APICIDIN]: the EC50 in the data set on Besnoitia jellisoni is less than 0.28 µM. The figures for the Activity entry in the data set on HFF [1] and in the data set on HFF [2] were “Toxic” and “Non-toxic”, respectively.
For the compound `CC1=C[C@@]2(C)O[C@@H](C)[C@@](C)(O)[C@H]2[C@@H]1/C=C/C=C/C=C/C=C/C1(C)C2OC(=O)C1(C)C(=O)C2C` (stereo partly drawn) [COCCIDIOSTATIN A], the Activity in the data set with Eimeria tenella [3] is recorded as 59%; in the data set with Eimeria acervulina [4], 74%; in the data set on Eimeria acervulina [5], 64%; in the data set on Eimeria mitis [6], 44%; with HFF [9], “Non-toxic”. The result in the data set with Eimeria maxima [7], in the data set on Eimeria praecox [8], in the data set on Eimeria maxima [10] and in the data set on Eimeria praecox [11] was inactive. In addition, the outcome with Eimeria tenella [12], in the data set on Eimeria acervulina [13], in the data set on Eimeria mitis [14], in the data set on Eimeria maxima [15] and in the data set on Eimeria praecox [16] was Active.
On to `CC(=C/C(C)=C\[C@]1(C)O[C@@H](C)[C@]2(C)O[C@@H]21)/C=C(C)\C=C(C)/C=C(\C)[C@@H]1OC(=O)C(C)(C)C(=O)[C@H]1C` [EMECORRGATIN A], for which the EC50 with Besnoitia jellisoni worked out at 1.39 µM. Moreover, the outcome in the data set on Eimeria tenella [17], in the data set on Eimeria acervulina [18], in the data set with Eimeria mitis [19], in the data set on Eimeria maxima [20], in the data set with Eimeria praecox [21] and in the data set on Eimeria tenella [22] was inactive. Also, the outcome in the data set on Eimeria acervulina [23], in the data set with Eimeria mitis [24], in the data set on Eimeria maxima [25] and with Eimeria praecox [26] was inactive.

The record behind these values is ChEMBL document CHEMBL1141250, “Isolation, structure, and coccidiostat activity of coccidiostatin A” (J Nat Prod, 2007).
